A short description of data set [1]: Prodrug conversion in human brain S9 fractions assessed as conversion of oseltamivir to oseltamivir carboxylate. The data set is classed as ADME. In a few lines:
(§1)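 S9 from brain or liver (rat S9 made by homogenizing tissue in ~4 ml Tris-sucrose buffer per g, supernatant after 9,000 × g at 10°C; pooled human brain and liver S9 also used), protein by bicinchoninic acid assay. Oseltamivir: triplicate, 10 μM 14C-oseltamivir final, 1.0 mg S9 protein, 100 mM Tris-HCl pH 7.4, 30 min at 37°C, quenched with TCA-acetonitrile.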

Another data set deals with MDR1 (P-gp, ABCB1) (Homo sapiens, UniProt P08183). As to the kind of experiment: Activity of human MDR1-mediated permeability from apical to basolateral side in pig LLC-PK1 cells in presence of P-gp inhibitor elacridar. The data set is classed as cell-based. To be noted: LLC-PK1, with elacridar (concentration not stated), read-out: permeability. In a few lines:
(§2)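 P-gp-transfected LLC-PK1 monolayers received [14C]oseltamivir (0.1–10 mM) plus Lucifer yellow on the apical or basolateral donor side, with or without 1 µM elacridar. Incubation was at 37°C under 5% CO2. The acceptor side was sampled at 0.5–3 h and counted by scintillation. Pe was taken from the 3 h point, without correction for marker flux. Three inserts were used per condition and averaged.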

Data set [2] in a line: AUC (0 to infinity) ratio in brain to plasma in perfused Sprague-Dawley rat at 30 mg/kg, iv. The data set is classed as ADME, organism-based. More on the design: dose 30 mg/kg, route intravenous. The following applies: brain and plasma, read-out: Ratio AUC. In a few lines:
(§3)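 Nonfasted adult rats received 30 mg/kg in aqueous 0.9% NaCl (pH 4.0) by slow tail-vein injection over 20–30 s. Groups were sampled at 5 min and 0.25, 0.5, 1, 2, 4 and 8 h, with 4–5 rats per time point, under terminal isoflurane. Blood was taken by heart puncture and CSF from the cisterna magna. Brains were homogenized either unperfused or after transcardial saline perfusion. Samples were assayed by LC-MS/MS, and pooled composite data were analyzed noncompartmentally.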

Data set [3] can be described thus: Prodrug conversion in commercial brain S9 fractions assessed as conversion of oseltamivir to oseltamivir carboxylate. The data set is classed as ADME. In a few lines: as §1
The nature of data set [4]: Prodrug conversion in commercial liver S9 fractions assessed as oseltamivir carboxylate generation rate assessed per mg of protein per min. The format is ADME, subcellular, S9 fraction. In a few lines:
as §1

The nature of data set [5]: Prodrug conversion in 42 days old male rat brain S9 fractions assessed as paranitrophenol generation rate assessed per mg of protein per min. The data set is classed as ADME, tissue-based. In a few lines:
(§4)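 Control esterase activity was measured by incubating 100 µM p-nitrophenyl acetate (final) with 0.05 mg rat brain or liver S9 protein in 1.5 ml Tris-HCl pH 7.4 for 1 min at 37°C. Reactions were quenched with acetonitrile, and product was quantified by HPLC-UV against external standards. The no-protein blank rate was subtracted, and rate was expressed per mg protein per min.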

Data set [6] can be described thus: Prodrug conversion in human brain S9 fractions assessed as oseltamivir carboxylate generation rate assessed per mg of protein per min. The data set is classed as ADME. The method, boiled down:
as §1

Data set [7] in a line: Clearance in Sprague-Dawley rat at 30 mg/kg, iv. The format is ADME, organism-based. Also on record: dose 30 mg/kg, route intravenous. The following applies: in vivo. In a few lines: as §3
Data set [8] can be described thus: Prodrug conversion in 42 days old female rat brain S9 fractions assessed as conversion of oseltamivir to oseltamivir carboxylate. The data set is classed as ADME, tissue-based. The method, boiled down:
(§5)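 Rat brain or liver S9 (9,000 × g supernatant; 1.0 mg protein) was incubated in triplicate with 10 µM 14C-oseltamivir (final) in 100 mM Tris-HCl pH 7.4 for 30 min at 37°C. Reactions were quenched with TCA-acetonitrile, and the fraction converted to OC was measured by radioflow HPLC with fractionation. Rate was calculated as (pmol/ml substrate × fraction hydrolyzed)/(mg protein/ml × time), minus the no-protein background.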

Data set [9] deals with LLC-PK1. As to the kind of experiment: Permeability from apical to basolateral side of pig LLC-PK1 cells over expressing human MDR1. The data set is classed as ADME, cell-based, Sus scrofa. The method, boiled down:
as §2

Data set [10] in a line: Prodrug conversion in human liver S9 fractions assessed as paranitrophenol generation rate assessed per mg of protein per min. The data set is classed as ADME, subcellular, S9 fraction.
The nature of data set [11]: Prodrug conversion in commercial liver S9 fractions assessed as paranitrophenol generation rate assessed per mg of protein per min. The data set is classed as ADME, subcellular, Liver S9 fraction.
A short description of data set [12]: Prodrug conversion in 42 days old female rat brain S9 fractions assessed as paranitrophenol generation rate assessed per mg of protein per min. The data set is classed as ADME, tissue-based. In a few lines:
as §4

Data set [13] is described as follows: Prodrug conversion in 42 days old male rat liver S9 fractions assessed as paranitrophenol generation rate assessed per mg of protein per min. The data set is classed as ADME, subcellular, S9 fraction. The method, boiled down:
as §4

Data set [14] in a line: Prodrug conversion in 42 days old male rat liver S9 fractions assessed as conversion of oseltamivir to oseltamivir carboxylate. The format is ADME, subcellular, S9 fraction. In a few lines: as §5
Data set [15] is described as follows: Prodrug conversion in 7 days old female rat brain S9 fractions assessed as paranitrophenol generation rate assessed per mg of protein per min. The format is ADME, tissue-based.
Data set [16] is described as follows: Prodrug conversion in 42 days old male rat brain S9 fractions assessed as oseltamivir carboxylate generation rate assessed per mg of protein per min. The format is ADME, tissue-based. In a few lines: as §5
A short description of data set [17]: Prodrug conversion in 7 days old female rat liver S9 fractions assessed as paranitrophenol generation rate assessed per mg of protein per min. The format is ADME, subcellular, S9 fraction.
Data set [18] concerns LLC-PK1. Nature of the data set: Permeability from basolateral to apical side of pig LLC-PK1 cells over expressing human MDR1. The data set is classed as ADME, cell-based, Sus scrofa. In a few lines:
as §2

Data set [19] can be described thus: Prodrug conversion in 7 days old male rat brain S9 fractions assessed as oseltamivir carboxylate generation rate assessed per mg of protein per min. The format is ADME, tissue-based. In a few lines: as §1
Data set [20] is described as follows: Prodrug conversion in 7 days old male rat liver S9 fractions assessed as oseltamivir carboxylate generation rate assessed per mg of protein per min. The format is ADME, subcellular, S9 fraction. In a few lines:
as §1

Data set [21] can be described thus: Prodrug conversion in 7 days old female rat liver S9 fractions assessed as oseltamivir carboxylate generation rate assessed per mg of protein per min. The format is ADME, subcellular, S9 fraction. In a few lines: as §1
Data set [22] can be described thus: Prodrug conversion in 7 days old female rat liver S9 fractions assessed as conversion of oseltamivir to oseltamivir carboxylate. The data set is classed as ADME, subcellular, S9 fraction. The method, boiled down: as §1
Data set [23] can be described thus: Prodrug conversion in human liver S9 fractions assessed as conversion of oseltamivir to oseltamivir carboxylate. The data set is classed as ADME, subcellular, S9 fraction. The method, boiled down: as §1
Data set [24] deals with Brain. Nature of the data set: Cmax in non-perfused Sprague-Dawley rat brain assessed as active metabolite oseltamivir carboxylate level at 30 mg/kg, iv. The data set is classed as ADME, organism-based. Also on record: dose 30 mg/kg, route intravenous. The following applies: in vivo. In a few lines:
as §3

The subject of another data set is Cerebrospinal fluid. Nature of the data set: Cmax in non-perfused Sprague-Dawley rat cerebrospinal fluid assessed as active metabolite oseltamivir carboxylate level at 30 mg/kg, iv. The data set is classed as ADME, organism-based. The following applies: in vivo, BLD = below limit of detection. More on the design: dose 30 mg/kg, route intravenous. In a few lines: as §3

Data set [25] is described as follows: Cmax in non-perfused Sprague-Dawley rat brain at 30 mg/kg, iv after 0.25 hrs. The format is ADME, organism-based. More on the design: dose 30 mg/kg, route intravenous. The method, boiled down:
as §3

Data set [26] can be described thus: Cmax ratio in brain to plasma in perfused Sprague-Dawley rat at 30 mg/kg, iv. More on the design: dose 30 mg/kg, route intravenous. The data set is classed as ADME, organism-based. The following applies: brain and plasma. In a few lines:
as §3

Data set [27] relates to Brain. Nature of the data set: Terminal half life in non-perfused Sprague-Dawley rat brain assessed as active metabolite oseltamivir carboxylate level at 30 mg/kg, iv. The format is ADME, organism-based. To be noted: in vivo. More on the design: dose 30 mg/kg, route intravenous. In a few lines:
(§6)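 Nonfasted Sprague-Dawley rats given 30 mg/kg i.v. in 0.9% NaCl pH 4.0 by tail vein over 20–30 s. Terminal sampling under isoflurane at 5 min, 0.25, 0.5, 1, 2, 4 and 8 h (4–5 rats/time): plasma, CSF, and brain homogenate, with or without saline perfusion. LC-MS/MS. t1/2, Vss and ratios from noncompartmental analysis of pooled composite concentrations.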

The subject of data set [28] is Plasma. Nature of the data set: AUC (0 to 8 hrs) after iv dose in non-perfused Sprague-Dawley rat plasma assessed as active metabolite oseltamivir carboxylate level at 30 mg/kg. The following applies: in vivo.
Data set [29] concerns Plasma. Nature of the data set: Terminal half life in non-perfused Sprague-Dawley rat plasma assessed as active metabolite oseltamivir carboxylate level at 30 mg/kg, iv. The following applies: in vivo. The data set is classed as ADME, organism-based. More on the design: dose 30 mg/kg, route intravenous. In a few lines: as §6
The nature of data set [30]: AUC ratio in brain to plasma in perfused Sprague-Dawley rat at 30 mg/kg, iv. To be noted: brain and plasma, read-out: Ratio AUC. The format is ADME, organism-based. More on the design: dose 30 mg/kg, route intravenous. In a few lines: as §3

MDR1 (P-gp, ABCB1), sequence (P08183 whole entry): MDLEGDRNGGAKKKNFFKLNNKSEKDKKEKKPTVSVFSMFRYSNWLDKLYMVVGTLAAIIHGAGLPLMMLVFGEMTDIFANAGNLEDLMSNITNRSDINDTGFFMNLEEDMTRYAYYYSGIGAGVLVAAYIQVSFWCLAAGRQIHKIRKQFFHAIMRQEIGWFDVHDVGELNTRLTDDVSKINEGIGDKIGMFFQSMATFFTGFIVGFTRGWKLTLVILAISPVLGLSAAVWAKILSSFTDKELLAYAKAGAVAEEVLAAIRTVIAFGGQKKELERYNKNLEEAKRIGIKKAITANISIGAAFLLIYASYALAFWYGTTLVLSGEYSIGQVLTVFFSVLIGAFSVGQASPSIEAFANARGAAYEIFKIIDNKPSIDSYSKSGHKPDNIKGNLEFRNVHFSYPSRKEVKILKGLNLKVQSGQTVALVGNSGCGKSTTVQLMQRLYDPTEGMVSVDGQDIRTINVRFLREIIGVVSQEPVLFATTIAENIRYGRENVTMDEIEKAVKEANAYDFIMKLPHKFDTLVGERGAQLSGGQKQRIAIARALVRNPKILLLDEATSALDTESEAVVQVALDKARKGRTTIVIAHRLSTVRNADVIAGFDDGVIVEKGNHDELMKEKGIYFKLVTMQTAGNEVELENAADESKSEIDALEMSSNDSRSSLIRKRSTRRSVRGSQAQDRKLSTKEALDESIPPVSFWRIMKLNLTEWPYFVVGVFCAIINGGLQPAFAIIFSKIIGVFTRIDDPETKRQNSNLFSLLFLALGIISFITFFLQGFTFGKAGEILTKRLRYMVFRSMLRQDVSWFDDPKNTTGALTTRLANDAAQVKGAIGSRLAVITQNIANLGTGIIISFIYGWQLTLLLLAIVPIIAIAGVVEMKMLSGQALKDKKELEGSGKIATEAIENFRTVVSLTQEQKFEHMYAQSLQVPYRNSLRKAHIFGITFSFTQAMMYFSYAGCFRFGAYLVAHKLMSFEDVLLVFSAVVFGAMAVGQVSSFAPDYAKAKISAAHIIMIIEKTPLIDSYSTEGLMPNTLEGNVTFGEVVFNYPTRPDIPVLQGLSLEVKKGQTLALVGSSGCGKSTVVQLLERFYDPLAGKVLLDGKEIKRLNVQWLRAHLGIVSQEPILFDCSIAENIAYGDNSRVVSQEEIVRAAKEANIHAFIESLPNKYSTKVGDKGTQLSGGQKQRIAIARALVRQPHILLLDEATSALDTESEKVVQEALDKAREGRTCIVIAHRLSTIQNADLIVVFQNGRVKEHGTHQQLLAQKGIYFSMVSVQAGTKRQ

What is called clearance is the rate of elimination divided by the concentration. For orientation: Papp means the rate of passage across a membrane or cell layer, normalised by area and donor concentration. A high value points to ready permeation. `CCOC(=O)C1=C[C@@H](OC(CC)CC)[C@H](NC(C)=O)[C@@H](N)C1` [OSELTAMIVIR]: the Activity in data set [1] is given as 0.12%; in data set [1] (BLD = below limit of detection) it was “BLD”; in [3], 0.1%; in data set [4] it was 126 pmol/s; in data set [5], 112 nmol; in data set [6], 0.39 pmol/s. Moreover, the Activity result in [6] (BLD = below limit of detection) is “BLD”; in [8], 0.18%; in data set [10], 574 nmol; in data set [11], 482 nmol; in data set [12], 70 nmol; in [13], 1446 nmol. The Activity in data set [14] is on record as 0.63%; in [15], 92 nmol; in data set [16], 0.52 pmol/s; in data set [17], 538 nmol; in [19], under 0.2 pmol/s; in data set [20], 0.33 pmol/s. In addition, the Activity was 0.34 pmol/s in data set [21], 0.1% in data set [22] and 3.57% in data set [23]. Also, on MDR1 (P-gp, ABCB1), the Papp A→B was found to be 3.89 ×10⁻⁶ cm/s. Further, the Kp in [2] turned out to be 0.21. The molecule also returned a clearance in data set [7] of 93.9 mL/min/kg. The Papp with LLC-PK1 [9] and in the data set on LLC-PK1 [18] was 1.01 ×10⁻⁶ cm/s each time.
As usually defined, the Cmax is the peak of the concentration-time curve. Regarding `CCC(CC)O[C@@H]1C=C(C(=O)O)C[C@H](N)[C@H]1NC(C)=O` [OSELTAMIVIR CARBOXYLATE], the Cmax in the data set on Brain [24] was 164 ng/g; in the data set with Cerebrospinal fluid, “BLD”; in data set [25], 164 ng/g. For the same molecule, the Kp in data set [26] was 0.01; in [30], under 0.004. For the same molecule, the “beta t1/2” value in the data set with Brain [27] was determined as 0.508 h; in the data set with Plasma [29], 1.69 h. Besides, the AUC in the data set with Plasma [28] came to 13600.

For the origin of these results see ChEMBL document CHEMBL1687750, “Nonclinical pharmacokinetics of oseltamivir and oseltamivir carboxylate in the central nervous system” (Antimicrob Agents Chemother, 2009).
